In ChEMBL document CHEMBL4406881, “Design, synthesis and biological evaluation of benzoylacrylic acid shikonin ester derivatives as irreversible dual inhibitors of tubulin and EGFR” (Bioorg Med Chem, 2019) one finds viability, Activity and inhibition data, which are given here for one compound.

Assay [1] has as its system A549. Description: Induction of apoptosis in human A549 cells assessed as viable cells at 8 uM after 24 hrs by Annexin-V/PI staining based flow cytometry analysis (reference value: 91.4%). Type of assay: functional. Conditions: A549, 24 h, read-out: Activity. In outline:
(§1)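 A549 cells seeded overnight at 37 °C, 5% CO2, then exposed to 0, 2, 4, 8 or 12 µM for 24 h (dose series) or 8 µM for 0, 12, 24, 36 h (time series). Harvested, PBS-washed, stained with Annexin V-FITC and PI in binding buffer 15 min at room temperature in the dark, analysed by flow cytometry; three independent experiments.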

Assay [2] deals with A549. Description: Induction of apoptosis in human A549 cells assessed as viable cells at 2 uM after 24 hrs by Annexin-V/PI staining based flow cytometry analysis (reference value: 91.4%). The settings on record: A549, 24 h, read-out: Activity. Type of assay: functional. An outline of the steps: as §1
Assay [3] deals with A549. Kind of assay: Antitumour activity in ip dosed Balb/c mouse xenografted with human A549 cells assessed as increase in mouse survival at 2 to 4 mg/kg, ip administered once every two days for 32 days. Type of assay: functional, organism-based.
Assay [4] deals with Epidermal growth factor receptor (Homo sapiens, UniProt P00533). Kind of assay: Inhibition of EGFR signalling in human A549 cells assessed as reduction in AKT phosphorylation after 24 hrs by Western blot analysis. Type of assay: cell-based. In outline: (§2)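 A549 cells in 6-well plates were lysed in RIPA buffer with protease inhibitors on ice for 30 min and cleared at 4 °C. Protein was quantified by BCA, run on SDS-PAGE and transferred to PVDF. Membranes were blocked with milk, probed with primary antibody (1:1000) overnight at 4 °C, then secondary antibody (1:3000-1:5000) 1 h at RT. Detection by ECL; band densitometry normalised to GAPDH (β-actin also used). Three independent experiments.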

The subject of assay [5] is A549. Kind of assay: Cell cycle arrest in human A549 cells assessed as accumulation at S phase at 8 uM after 12 hrs by RNAse A/ PI staining based flow cytometric analysis (reference value: 19.66%). Type of assay: functional. In outline:
(§3)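 A549 cells at 5.0×10^4 per well were grown 12 h at 37 °C. Treatment was 0, 2, 4 or 8 µM for 24 h, or 8 µM for 0, 12, 24 or 36 h. Cells were fixed in 70% ethanol at −20 °C for at least 12 h, then stained in PBS with 0.1 mg/mL RNase A and 5 µg/mL PI. At least 10,000 events per sample were collected by flow cytometry to give G0/G1, S and G2/M percentages.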

In assay [6] the test system is A549. Description: Induction of apoptosis in human A549 cells assessed as necrotic cells after at 8 uM 12 hrs by Annexin-V/PI staining based flow cytometry analysis (reference value: 2.98%). Type of assay: functional. In outline:
as §1

Assay [7] deals with A549. Description: Cell cycle arrest in human A549 cells assessed as accumulation at G2/M phase at 8 uM after 12 hrs by RNAse A/ PI staining based flow cytometric analysis (reference value: 12.65%). Type of assay: functional. An outline of the steps: as §3
Assay [8] concerns A549. Description: Induction of apoptosis in human A549 cells assessed as late apoptotic cells at 12 uM after 24 hrs by Annexin-V/PI staining based flow cytometry analysis (reference value: 5.69%). The assay is classed as functional.
Assay [9] relates to A549. Kind of assay: Induction of G2/M cell cycle arrest in human A549 cells assessed as increase in CDK1 expression at 2 to 8 uM by immunoblot analysis. Type of assay: functional, cell-based. An outline of the steps:
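A549 lysates in RIPA buffer with protease inhibitors were run on SDS-PAGE and blotted to PVDF. Membranes were probed overnight at 4 °C with primary antibody at 1:1000, then secondary antibody at 1:3000-1:5000 for 1 h, and detected by ECL. Band intensity was normalised to GAPDH. Results are mean ± S.E.M. from three independent experiments.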

Assay [10] has as its system A549. Kind of assay: Induction of apoptosis in human A549 cells assessed as reduction in caspase-3 expression at 2 to 8 uM after 24 hrs by Western blot analysis. The assay is classed as functional, cell-based. In outline:
as §2

In assay [11] the test system is A549. Kind of assay: Induction of apoptosis in human A549 cells assessed as late apoptotic cells at 8 uM after 12 hrs by Annexin-V/PI staining based flow cytometry analysis (reference value: 6.55%). The assay is classed as functional. In outline:
as §1

The subject of assay [12] is A549. Description: Induction of apoptosis in human A549 cells assessed as necrotic cells after at 2 uM 24 hrs by Annexin-V/PI staining based flow cytometry analysis (reference value: 1.81%). The assay is classed as functional. In outline: as §1
The subject of assay [13] is A549. Description: Induction of apoptosis in human A549 cells assessed as necrotic cells after at 8 uM 24 hrs by Annexin-V/PI staining based flow cytometry analysis (reference value: 1.81%). The assay is classed as functional. In outline:
as §1

The test system of assay [14] is A549. Kind of assay: Induction of apoptosis in human A549 cells assessed as early apoptotic cells at 8 uM after 24 hrs by Annexin-V/PI staining based flow cytometry analysis (reference value: 1.15%). The assay is classed as functional.
Assay [15] relates to A549. Description: Induction of apoptosis in human A549 cells assessed as early apoptotic cells at 8 uM after 12 hrs by Annexin-V/PI staining based flow cytometry analysis (reference value: 2.02%). The assay is classed as functional.
The subject of assay [16] is A549. Description: Induction of apoptosis in human A549 cells assessed as early apoptotic cells at 4 uM after 24 hrs by Annexin-V/PI staining based flow cytometry analysis (reference value: 1.15%). Type of assay: functional.
Assay [17] concerns A549. Description: Induction of apoptosis in human A549 cells assessed as late apoptotic cells at 2 uM after 24 hrs by Annexin-V/PI staining based flow cytometry analysis (reference value: 5.69%). The assay is classed as functional.
Assay [18] deals with A549. Kind of assay: Cell cycle arrest in human A549 cells assessed as accumulation at G2/M phase at 8 uM after 24 hrs by RNAse A/ PI staining based flow cytometric analysis (reference value: 9.47%). Type of assay: functional. An outline of the steps: as §3
Assay [19] deals with Tubulin (Homo sapiens) (UniProt P68371+Q9H4B7+P0DPH7+P68366+Q13509+Q71U36+P04350+Q3ZCM7+P07437+P68363+Q9BQE3+Q6PEY2+Q13885+Q9BVA1+Q9BUF5). Description: Induction of tubulin depolymerization in human A549 cells at 4 to 8 uM after 24 hrs by DAPI staining based fluorescence microscopic analysis. Type of assay: cell-based. An outline of the steps: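 Cells were fixed in 4% paraformaldehyde, permeabilised with 1% Triton, and blocked with 5% BSA. Staining used anti-tubulin (1:200) overnight, then Cy3 anti-mouse IgG (1:1500) 1 h, then DAPI 1 µg/mL. Imaging by confocal microscopy.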

The subject of assay [20] is A549. Kind of assay: Induction early apoptosis in human A549 cells assessed as increase in ROS generation after by flow cytometric analysis. The assay is classed as functional, cell-based. In outline:
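Intracellular ROS measured in A549 cells seeded to about 75% confluence. After treatment, cells were stained with ROS detection solution at 37 °C for 20 min, washed three times in serum-free medium, and analysed by flow cytometry.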

Assay [21] has as its system A549. Description: Cell cycle arrest in human A549 cells assessed as accumulation at G1 phase at 8 uM after 24 hrs by RNAse A/ PI staining based flow cytometric analysis (reference value: 67.69%). Type of assay: functional. An outline of the steps:
as §3

Assay [22] concerns A549. Description: Induction of apoptosis in human A549 cells assessed as high mitochondrial membrane potential at 4 uM after 12 hrs by JC-1 staining-based flow cytometric analysis (reference value: 90.6%). The assay is classed as functional. An outline of the steps:
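JC-1 staining of A549 cells treated for 12 h. CCCP-treated wells, 20 min at 37 °C, served as positive control. Collected cells were incubated with JC-1 solution at 37 °C for 30 min, washed, and analysed by flow cytometry for the fraction with high ΔΨm and for PI-positive cells. Results are mean ± S.E.M. of three replicates.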

The structures appear in SMILES notation. Calls of active or inactive are those of the source. The rule behind the calls is not given here.

Epidermal growth factor receptor, sequence (P00533 whole entry): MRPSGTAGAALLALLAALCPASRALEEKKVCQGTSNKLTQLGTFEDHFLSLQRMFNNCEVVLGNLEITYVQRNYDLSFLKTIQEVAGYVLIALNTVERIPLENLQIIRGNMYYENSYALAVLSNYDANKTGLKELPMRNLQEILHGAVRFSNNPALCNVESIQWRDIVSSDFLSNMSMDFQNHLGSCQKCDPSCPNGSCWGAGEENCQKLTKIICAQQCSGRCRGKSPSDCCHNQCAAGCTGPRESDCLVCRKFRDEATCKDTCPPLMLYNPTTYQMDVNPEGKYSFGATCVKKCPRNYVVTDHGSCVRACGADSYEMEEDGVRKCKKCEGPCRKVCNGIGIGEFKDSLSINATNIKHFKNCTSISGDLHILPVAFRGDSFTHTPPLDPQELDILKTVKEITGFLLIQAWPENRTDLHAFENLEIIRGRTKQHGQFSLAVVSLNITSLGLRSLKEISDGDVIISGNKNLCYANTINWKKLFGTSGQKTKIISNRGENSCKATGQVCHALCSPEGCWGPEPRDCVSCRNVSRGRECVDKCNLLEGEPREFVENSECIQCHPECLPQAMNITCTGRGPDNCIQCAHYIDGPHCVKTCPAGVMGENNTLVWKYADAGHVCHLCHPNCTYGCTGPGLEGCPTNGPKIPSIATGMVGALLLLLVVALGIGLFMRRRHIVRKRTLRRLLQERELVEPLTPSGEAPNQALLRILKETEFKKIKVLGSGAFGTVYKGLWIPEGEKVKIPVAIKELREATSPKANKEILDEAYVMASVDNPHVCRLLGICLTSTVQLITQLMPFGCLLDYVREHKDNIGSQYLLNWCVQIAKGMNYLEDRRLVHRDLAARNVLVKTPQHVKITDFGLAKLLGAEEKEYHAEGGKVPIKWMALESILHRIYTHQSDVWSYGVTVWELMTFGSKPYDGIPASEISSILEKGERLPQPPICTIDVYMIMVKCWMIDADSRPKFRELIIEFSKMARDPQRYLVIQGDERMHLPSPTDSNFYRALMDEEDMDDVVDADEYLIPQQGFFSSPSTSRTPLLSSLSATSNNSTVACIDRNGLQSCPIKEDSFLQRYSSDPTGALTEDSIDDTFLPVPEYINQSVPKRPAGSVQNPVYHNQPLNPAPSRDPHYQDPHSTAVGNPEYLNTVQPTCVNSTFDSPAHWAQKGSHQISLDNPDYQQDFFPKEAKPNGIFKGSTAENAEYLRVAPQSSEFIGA

In the case of `CC(C)=CC[C@@H](OC(=O)/C=C\C(=O)c1ccc(F)cc1)C1=CC(=O)c2c(O)ccc(O)c2C1=O`, in assay [1], the viability at 8 µM came out at 30.6%. For the same compound, in assay [2], the viability at 2 µM stood at 83.7%. For the same compound, the result in assay [3], in assay [9], in assay [10] and in assay [19] was Active. Further, in [4], the inhibition result is “Dose-dependent effect”. The Activity in assay [5] was 24.72%; in assay [6], 2.04%; in [7], 19.4%; in assay [8] it was 38.1%; in assay [11] it was 10%; in [12], 2.2%. Moreover, the Activity in [13] was 3.29%; in [14] it was 35.6%; in assay [15], 8.92%; in [16], 17.6%; in assay [17], 9.45%; in assay [18] it was 33.01%. Further, the Activity entry in assay [20] is “Dose-dependent effect”; in assay [21] it was 42.59%; in [22], 67.8%.
